Arrestin-AP2 inh – blocks beta-arrestin peptide binding to AP2 adaptin; AID 504490; FITC-arrestin peptide / GST-AP2 beads, flow cytometry; AP2 beta2 appendage carries R879A mutation; inhibition, % at 10 µM; 0.31% of 340,000 active;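 active = inhibition above a set limit, near 3 SD of compounds lacking own fluorescence, cut at about 54% in these data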;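 also: plate controls were DMSO wells for no effect and 5 µM unlabelled arrestin peptide for full effect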
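System: GST-AP2 R879A glutathione beads. Medium: PBS with 0.05% Tween 20 and 0.1% BSA. Also added: FITC-arrestin peptide, 50 nM. Incubation: 12 min plus 1 h, RT. Measured by: high-throughput flow cytometry of beads, ex 488, em 535 nm. Evaluation: percent drop in bead-associated FITC signal.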
H9c2 protect – modulators protecting cardiomyocytes from myocardial damage | H9c2 cardiomyocytes, H2O2 injury protection, ATPLite, 2 h | protection from H2O2 cell death, % at 20 µM | 0.63% of 360,000 active | AID 588492;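 active = compounds giving at least 50% protection of heart cells from peroxide-induced death in the single-dose screen, raw or plate-pattern-corrected value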;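 also: 0% = DMSO wells with peroxide and 100% = DMSO wells without peroxide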
FAS-TE inh – blocks the thioesterase domain of human fatty acid synthase | P49327 | recombinant FAS-TE, OMFH fluorogenic substrate, fluorescence endpoint | inhibition, % at 15 µM | 0.67% of 360,000 active;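 active = compounds whose normalised, plate-corrected inhibition of enzyme fluorescence in the single-dose primary screen is 50% or more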;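 also: 0% = DMSO with enzyme and 100% = substrate without enzyme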
hiPSC survival – hiPSC single-cell survival enhancement. survival enhancement, % at 20 µM. ATPlite luminescence; 100% = ROCK inhibitor wells, 0% = DMSO. 0.044% of 360,000 active; in the data active = survival enhancement above about 18%;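 also: cells exposed to compounds for 16 hours before the ATP read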
GRIN3A LBD mod – NR3A (human) ligand-binding domain modulation | 2.5% of 340,000 active | NR3A LBD differential scanning fluorimetry, Tm shift; 0% = protein alone, 100% = glycine-bound protein | Tm shift relative to glycine control, % at 25 µM;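 active = melting temperature shift of at least 10% of the positive control shift, at one fixed dose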
SENP1 inh – blocks the human SENP1 SUMO protease catalytic domain | recombinant SENP1 catalytic domain, CyPet-SUMO1-YPet FRET cleavage | inhibition, % at 10 µM | 0.21% of 360,000 active | AID 624204;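 active = inhibition at least 30% at 10 µM, raw YFP signal under a set limit, fluorescence ratio 0.5 to 1.5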;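 also: 0% = enzyme with DMSO and 100% = no enzyme wells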
Target sequence (Q9P0U3 419-644 limits assumed): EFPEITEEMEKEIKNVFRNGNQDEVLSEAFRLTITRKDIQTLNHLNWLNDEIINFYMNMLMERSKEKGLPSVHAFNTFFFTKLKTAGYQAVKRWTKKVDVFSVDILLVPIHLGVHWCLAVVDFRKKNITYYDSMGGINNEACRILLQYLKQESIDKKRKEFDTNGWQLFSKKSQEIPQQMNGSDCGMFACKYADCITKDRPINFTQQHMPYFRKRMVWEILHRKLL
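Test system: recombinant human SENP1 catalytic domain, His6-tagged / Medium: pH 8 Tris buffer with EDTA, NaCl, BME, BSA, NP40, catalase / Also added: SUMO1 FRET substrate flanked by Cypet and Ypet, 25 nM / Times: 50 min reaction at room temperature / Signal: FRET, CFP and YFP emission / Control set: no-enzyme low control and enzyme-plus-DMSO high control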
* marks the source's active call; other numbers are inactive results; nt = no result given. Compounds with a hit are over-represented: about 4% of the library has one in this group of screens.

SMILES | Arrestin-AP2 inh | H9c2 protect | FAS-TE inh | hiPSC survival | GRIN3A LBD mod | SENP1 inh
COc1cc2sc(NC(=O)c3ccco3)nc2cc1Cl | 38 | -2 | -6 | 0 | 5 | -1
CCOC(=O)N1CCN(C(=O)C[C@@H]2C[C@@]3(C(=O)OC)CC(C)(C)CC=C3N(CCc3ccc(OC)c(OC)c3)C2=O)CC1 | nt | nt | nt | nt | nt | 4
Cc1ccc2nc(NC(=O)c3ccc(NS(=O)(=O)c4cccs4)cc3)sc2c1 | 26 | -10 | -2 | -2 | 33* | 0
COc1ccc(OC)c(-c2cc(C(=O)Nc3ccccc3C(N)=O)c3ccccc3n2)c1 | -4 | 34 | 20 | 0 | 11* | -1
O=C1[C@H]2[C@@H](c3ccc(F)cc3)N3C(=O)N(c4ccc(Br)cc4)C(=O)[C@@]3(Cc3ccc(Cl)cc3)[C@H]2C(=O)N1C1CCCCC1 | 6 | 1 | 94* | 1 | 10 | 1
COC(=O)c1cc(OC)c(OC)cc1NC(=S)Nc1cc(Cl)ccc1OC | -5 | -4 | -3 | -3 | -3 | 2
Cc1ccc(-c2csc(C(O)c3cccc(Cl)c3)n2)cc1C (stereo not drawn) | nt | -14 | 31 | 2 | nt | 0
COc1ccc(C(C)(O)c2nc(-c3ccc4ccccc4c3)cs2)cc1 (stereo not drawn) | nt | -9 | 32 | -1 | nt | 2
COc1ccc(CCN2CC(C(=O)NCCCc3ccncc3)CCC2=O)cc1 (stereo not drawn) | nt | 1 | -7 | -1 | nt | 2
N#CCCN(Cc1ccccc1)C(C(=O)NC1CCCCC1)c1cc2ccccc2o1 (stereo not drawn) | nt | -3 | 32 | -2 | nt | 1
COc1ccccc1N1C(=O)C(Cl)=C(Nc2ccccc2O)C1=O | 27 | -11 | -8 | 0 | -4 | 46*
COc1ccc(N2CCN(C(CNC(=O)C(=O)NCC3CCCO3)c3ccco3)CC2)cc1 (stereo not drawn) | 4 | 4 | -4 | -1 | 10* | 3
Cc1c(Cl)cccc1NC(=O)CNC(=O)Cc1n[nH]c(=O)c2ccccc12 | 8 | 88* | -4 | 2 | 0 | 3
COc1cccc(/C=N/Nc2c(Cl)cncc2Cl)c1O | -2 | 20 | 7 | 0 | 35* | 4
CCCCN(Cc1nc2ccccc2c(=O)[nH]1)C(=O)CN1C(=O)NC2(CCCCC2)C1=O | -1 | 83* | -6 | 0 | 2 | -55
CC(C)CC1C(=O)N(Cc2cn(Cc3ccco3)nn2)CCS(=O)(=O)N1Cc1ccc(-c2ccc(F)cc2)cc1 (stereo not drawn) | nt | -2 | 16 | 2 | nt | -4
COc1cc(NC(=O)c2ccc(OC)c([N+](=O)[O-])c2)ccc1NC(=O)c1cccs1 | -9 | -6 | -9 | -1 | 38* | 0
CCOC(=O)[C@]12CCC=C1N(Cc1ccc(Cl)cc1Cl)C(=O)[C@H](CC(=O)NCc1ccc(OC)c(OC)c1)C2 | nt | nt | 12 | 1 | nt | 4
O=C(N/N=C/c1cn(-c2ccccc2)nc1-c1cc2ccccc2o1)c1c[nH]c2ccccc12 | 36 | 20 | 15 | -2 | 20* | 2
COc1ccc(CNC(=O)C2CC(O)CN2C(=O)Nc2ccccc2)cc1 (stereo not drawn) | 13 | 4 | 0 | 0 | -1 | 1
Cn1c(CNc2ccc(Cl)cc2)nc2ccccc21 | 6 | -6 | 14 | -1 | 12* | 4
O=C(Nc1cccc(Cl)c1)Nc1nnc(CC2=CCCCC2)s1 | 10 | -25 | 1 | 0 | 29* | 0
O=C(NCCN1CCC(n2c(=O)[nH]c3ccccc32)CC1)c1ccc(Cl)c(Cl)c1 | nt | nt | 42 | 0 | nt | 1
O=S(=O)(c1ccccc1F)N1CCN(c2nc(-c3cccnc3)nc3ccccc23)CC1 | -5 | 47 | 26 | 3 | -4 | -1
O=C(CSc1nc2ccccc2s1)N/N=C/c1cc([N+](=O)[O-])ccc1O | 1 | 53* | 25 | 0 | 2 | -3
SMILES | Arrestin-AP2 inh | H9c2 protect | FAS-TE inh | hiPSC survival | GRIN3A LBD mod | SENP1 inh
NS(=O)(=O)c1cccc(NC(=O)c2ccc(NS(=O)(=O)c3cccc([N+](=O)[O-])c3)cc2)c1 | -7 | 2 | -4 | -2 | 30* | -2
Cc1ccc(S(=O)(=O)N2C[C@H]3[C@H]4C(=O)N(c5ccccc5)C(=O)[C@H]4C[C@H](OC(=O)NCc4ccccc4F)[C@@]3(O)C2)cc1 | nt | 2 | 3 | 0 | nt | 0
CC1(C(=O)Nc2ccc3c(c2)OCCO3)CSCC(=O)N1CCc1ccccc1F (stereo not drawn) | nt | nt | nt | nt | nt | 0
COC(=O)c1c(NC(=O)COC(=O)c2ccccc2O)sc2c1CCCCC2 | 5 | 2 | 15 | -3 | 4 | 0
COc1ccc(/C=C/C(=O)c2ccoc2)cc1 | 8 | 2 | -8 | 0 | 0 | 1
COc1cccc(NC(=O)CSc2nnc(NC(=O)C3CCC3)s2)c1 | 26 | -8 | -1 | 0 | 12* | 0
COc1cc(/C=N/Nc2nc(Nc3ccccc3)nc(-n3nc(C)cc3C)n2)cc(OC)c1OC | 9 | 28 | 28 | 0 | -4 | 0
Cc1ccc(NC(=O)c2cccs2)cc1S(=O)(=O)Nc1cccc(Cl)c1 | 21 | -10 | 32 | -2 | 35* | 0
CCCN(Cc1cc2cc(C)ccc2[nH]c1=O)C(=O)c1ccccn1 | -4 | -3 | -5 | 4 | -1 | 2
CC(CC(=O)Nc1ccc2c(c1)c(=O)n(C)n2Cc1ccc(Cl)cc1)C(F)(F)F (stereo not drawn) | nt | -3 | 2 | 3 | nt | 5
S=C(SSC(=S)N1CCOCC1)N1CCOCC1 | nt | -20 | 0 | 2 | nt | -1
CCCCOC(=O)c1ccc(NC(=O)/C=C/c2cccs2)cc1 | 9 | -5 | 34 | -1 | 19* | -4
Cc1cc(Nc2ncc(Cl)cc2Cl)n(-c2ccccn2)n1 | 27 | 0 | -10 | 3 | -2 | 1
COc1ccccc1C(=O)Nc1ccc2c(c1)OCCO2 | 1 | -19 | -6 | -5 | -1 | -2
Cc1cccc(C)c1-n1nnnc1C(c1ccnc2ccccc12)N1CCN(C(=O)OCc2ccccc2)CC1 (stereo not drawn) | nt | nt | 33 | -1 | nt | -2
Cc1ccc(NC(=S)NCCc2c[nH]c3ccccc23)cc1 | -42 | -2 | 0 | -4 | 23* | 0
C[C@@H]1COc2cccc(N3CCC[C@H]3CO)c2S(=O)(=O)N1 | nt | nt | -14 | 0 | nt | 1
CCOC(=O)C(Oc1ccc2c(-c3ccccc3)cc(=O)oc2c1)c1ccccc1 (stereo not drawn) | -8 | -3 | 28 | 0 | 11* | -32
COC(=O)c1cc2ccccc2c(-c2c(O)ccc3ccccc23)c1O | -11 | -9 | 32 | 1 | 12* | -3
NS(=O)(=O)c1ccc2nc(NC(=O)c3ccc(Br)o3)sc2c1 | -10 | -9 | -2 | 0 | -1 | -17
COc1ccc2c(c1)sc1nc(-c3ccccc3)cn12 | -9 | -36 | 15 | -9 | 20* | 2
